Test results taken from ChEMBL document CHEMBL1926614, “Substituted thiazoles V. synthesis and antitumor activity of novel thiazolo[2,3-b]quinazoline and pyrido[4,3-d]thiazolo[3,2-a]pyrimidine analogues” (2012).
Calls of active or inactive are those of the source. The rule behind the calls is not given here.

Experiments:
Type in all cases: functional
U-251 = assay: Growth inhibition of human U251 cells at 10 uM after 48 hrs by coulter counting; conditions: U-251, 48 h, read-out: GI
Procedure, shortened: (§1)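 Single-dose screen in the NCI 60 human tumor cell line panel (nine subpanels). Compounds dissolved in DMSO and diluted in phosphate buffered saline, keeping final DMSO below 1%. Added in duplicate wells to cells at 6 × 10⁴ cells/ml. Controls held PBS and DMSO at matching dilutions. Incubated at 37 °C, humidified, 5% CO₂. Reported as percent growth of treated cells.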

SK-MEL-5 = assay: Growth inhibition of human SK-MEL-5 cells at 10 uM after 48 hrs by coulter counting; conditions: SK-MEL-5, 48 h, read-out: GI
Procedure, shortened: (§2)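 Single-dose primary screen across the full NCI 60-cell-line panel. Stocks were made in DMSO and diluted in PBS to a final DMSO below 1%. Cultures at 6 × 10⁴ cells/ml were run in duplicate wells alongside PBS/DMSO vehicle controls at 37 °C in humidified 5% CO₂. Data were expressed as percent growth of treated cells.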

[1] = Cytotoxicity against human melanoma cells after 48 hrs by coulter counting; conditions: Melanoma cell; for CC50: read-out: LC50 (the source's name)
Procedure, shortened: (§3)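 NCI 60-cell-line panel covering nine tumour subpanels, tested over a 5-log dose range. Compounds were dissolved in DMSO and diluted in phosphate-buffered saline to a final DMSO below 1%. Wells held 6 × 10⁴ cells/ml and were run in duplicate. Controls contained PBS and DMSO at matching dilutions. Incubation was at 37 °C in humidified 5% CO₂. GI₅₀, TGI and LC₅₀ were reported.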

ACHN = assay: Growth inhibition of human ACHN cells at 10 uM after 48 hrs by coulter counting; procedure, shortened: as §2
UACC-257 = assay: Growth inhibition of human UACC257 cells at 10 uM after 48 hrs by coulter counting; procedure, shortened: as §1
OVCAR-3 = assay: Growth inhibition of human OVCAR3 cells at 10 uM after 48 hrs by coulter counting; procedure, shortened: as §2
SK-MEL-28 = assay: Growth inhibition of human SK-MEL-28 cells at 10 uM after 48 hrs by coulter counting; conditions: SK-MEL-28, 48 h, read-out: GI; procedure, shortened: as §2
CCRF-CEM = assay: Growth inhibition of human CCRF-CEM cells at 10 uM after 48 hrs by coulter counting; conditions: read-out: GI; procedure, shortened: as §2
SR = assay: Growth inhibition of human SR cells at 10 uM after 48 hrs by coulter counting; procedure, shortened: as §1
UACC-62 = assay: Growth inhibition of human UACC62 cells at 10 uM after 48 hrs by coulter counting; procedure, shortened: as §1
NCI-H522 = assay: Growth inhibition of human NCI-H522 cells at 10 uM after 48 hrs by coulter counting; conditions: NCI-H522, 48 h, read-out: GI; procedure, shortened: as §2
K562 = assay: Growth inhibition of human K562 cells at 10 uM after 48 hrs by coulter counting; conditions: K562, 48 h, read-out: GI; procedure, shortened: as §2
NCI-H226 = assay: Growth inhibition of human NCI-H226 cells at 10 uM after 48 hrs by coulter counting; conditions: NCI-H226, 48 h, read-out: GI; procedure, shortened: as §2
[2] = Cytotoxicity against human ovarian cancer cells after 48 hrs by coulter counting; conditions: Cancer cell lines; for CC50: read-out: LC50 (the source's name); procedure, shortened: as §3
MCF7 = assay: Growth inhibition of human MCF7 cells at 10 uM after 48 hrs by coulter counting; conditions: MCF7, 48 h, read-out: GI; procedure, shortened: as §2
[3] = Cytotoxicity against human leukemia cells after 48 hrs by coulter counting; conditions: Leukemia cell; for CC50: read-out: LC50 (the source's name); procedure, shortened: as §3
SNB-19 = assay: Growth inhibition of human SNB19 cells at 10 uM after 48 hrs by coulter counting; conditions: SNB-19, 48 h, read-out: GI; procedure, shortened: as §2
NCI-H23 = assay: Growth inhibition of human NCI-H23 cells at 10 uM after 48 hrs by coulter counting; conditions: NCI-H23, 48 h, read-out: GI; procedure, shortened: as §2
[4] = Cytotoxicity against human renal cancer cells after 48 hrs by coulter counting; conditions: Cancer cell lines; procedure, shortened: as §3
[5] = Cytotoxicity against human colon cancer cells after 48 hrs by coulter counting; conditions: Cancer cell lines; procedure, shortened: as §3
SF-295 = assay: Growth inhibition of human SF295 cells at 10 uM after 48 hrs by coulter counting; conditions: SF-295, 48 h, read-out: GI; procedure, shortened: as §2
EKVX = assay: Growth inhibition of human EKVX cells at 10 uM after 48 hrs by coulter counting; conditions: read-out: GI; procedure, shortened: as §2
HOP-62 = assay: Growth inhibition of human HOP62 cells at 10 uM after 48 hrs by coulter counting; procedure, shortened: as §2
DU-145 = assay: Growth inhibition of human DU145 cells at 10 uM after 48 hrs by coulter counting; procedure, shortened: as §2
SF-268 = assay: Growth inhibition of human SF268 cells at 10 uM after 48 hrs by coulter counting; conditions: SF-268, 48 h, read-out: GI; procedure, shortened: as §2
M14 = assay: Growth inhibition of human M14 cells at 10 uM after 48 hrs by coulter counting; procedure, shortened: as §2
HCT-15 = assay: Growth inhibition of human HCT15 cells at 10 uM after 48 hrs by coulter counting; procedure, shortened: as §2
SN12C = assay: Growth inhibition of human SN12C cells at 10 uM after 48 hrs by coulter counting; conditions: read-out: GI; procedure, shortened: as §2
NCI/ADR-RES = assay: Growth inhibition of human NCI/ADR-RES cells at 10 uM after 48 hrs by coulter counting; procedure, shortened: as §2
786-0 = assay: Growth inhibition of human 786-0 cells at 10 uM after 48 hrs by coulter counting; conditions: 786-0, 48 h, read-out: GI; procedure, shortened: as §2
A498 = assay: Growth inhibition of human A498 cells at 10 uM after 48 hrs by coulter counting; conditions: A498, 48 h, read-out: GI; procedure, shortened: as §2
UO-31 = assay: Growth inhibition of human UO31 cells at 10 uM after 48 hrs by coulter counting; procedure, shortened: as §1
NCI-H460 = assay: Growth inhibition of human NCI-H460 cells at 10 uM after 48 hrs by coulter counting; procedure, shortened: as §2
HCT-116 = assay: Growth inhibition of human HCT116 cells at 10 uM after 48 hrs by coulter counting; procedure, shortened: as §2
TK-10 = assay: Growth inhibition of human TK10 cells at 10 uM after 48 hrs by coulter counting; conditions: TK-10, 48 h, read-out: GI; procedure, shortened: as §1
OVCAR-8 = assay: Growth inhibition of human OVCAR8 cells at 10 uM after 48 hrs by coulter counting; conditions: OVCAR-8, 48 h, read-out: GI; procedure, shortened: as §2
SK-MEL-2 = assay: Growth inhibition of human SK-MEL-2 cells at 10 uM after 48 hrs by coulter counting; conditions: SK-MEL-2, 48 h, read-out: GI; procedure, shortened: as §2
MOLT-4 = assay: Growth inhibition of human MOLT4 cells at 10 uM after 48 hrs by coulter counting; procedure, shortened: as §2

CCN1CC2=C(N=C3SC=CN3C2c2ccc(OC)c(OC)c2)/C(=C/c2ccc(OC)c(OC)c2)C1 (stereo unspecified)
inhibition of growth at 10 µM (U-251): 90%
inhibition of growth at 10 µM (SK-MEL-5): 60.9%
GI50 [1]: 3.4 µM
TGI [1]: 10.1 µM
CC50 [1]: 44.6 µM
inhibition of growth at 10 µM (ACHN; read-out: GI): 79.5%
inhibition of growth at 10 µM (UACC-257; UACC-257, 48 h, read-out: GI): 63.2%
growth inhibition (GI) (OVCAR-3): Active
inhibition of growth at 10 µM (SK-MEL-28): 61.3%
inhibition of growth at 10 µM (CCRF-CEM): 94%
growth inhibition (GI) (SR): Active
inhibition of growth at 10 µM (UACC-62; UACC-62, 48 h, read-out: GI): 62.4%
inhibition of growth at 10 µM (NCI-H522): 46.1%
inhibition of growth at 10 µM (K562): 95.2%
inhibition of growth at 10 µM (NCI-H226): 53.2%
GI50 [2]: 3.2 µM
TGI [2]: 48.9 µM
CC50 [2]: 90.5 µM
inhibition of growth at 10 µM (MCF7): 80.5%
GI50 [3]: 2.6 µM
TGI [3]: 30.7 µM
CC50 [3]: > 100 µM
inhibition of growth at 10 µM (SNB-19): 52.9%
inhibition of growth at 10 µM (NCI-H23): 43.9%
GI50 [4]: 3.1 µM
LC50 (concentration giving 50% net cell kill) [4]: 52.8 µM
TGI [4]: 9.8 µM
GI50 [5]: 2 µM
LC50 (concentration giving 50% net cell kill) [5]: 29.3 µM
TGI [5]: 4.3 µM
inhibition of growth at 10 µM (SF-295): 82.2%
inhibition of growth at 10 µM (EKVX): 27.1%
inhibition of growth at 10 µM (HOP-62; HOP-62, 48 h, read-out: GI): 84.7%
growth inhibition (GI) (DU-145): Active
inhibition of growth at 10 µM (SF-268): 76%
inhibition of growth at 10 µM (M14; M14, 48 h, read-out: GI): 94.3%
inhibition of growth at 10 µM (HCT-15; HCT-15, 48 h, read-out: GI): 75.8%
inhibition of growth at 10 µM (SN12C): 83.1%
inhibition of growth at 10 µM (NCI/ADR-RES; read-out: GI): 91.2%
inhibition of growth at 10 µM (786-0): > 10%
inhibition of growth at 10 µM (A498): 18.4%
inhibition of growth at 10 µM (UO-31; UO-31, 48 h, read-out: GI): 40.7%
growth inhibition (GI) (NCI-H460): Active
growth inhibition (GI) (HCT-116): Active
inhibition of growth at 10 µM (TK-10): 46.5%
inhibition of growth at 10 µM (OVCAR-8): 95.9%
inhibition of growth at 10 µM (SK-MEL-2): 11.5%
inhibition of growth at 10 µM (MOLT-4; MOLT-4, 48 h, read-out: GI): 67.9%

CCN1CC2=C(N=C3SC=C(C)N3C2c2ccc(OC)c(OC)c2)/C(=C/c2ccc(OC)c(OC)c2)C1 (stereo unspecified)
inhibition of growth at 10 µM (U-251): 97.9%
inhibition of growth at 10 µM (SK-MEL-5): 87.2%
GI50 [1]: 2.7 µM
TGI [1]: 10.8 µM
CC50 [1]: 54.4 µM
growth inhibition (GI) (ACHN): Active
growth inhibition (GI) (UACC-257): Active
growth inhibition (GI) (OVCAR-3): Active
inhibition of growth at 10 µM (SK-MEL-28): 96.5%
inhibition of growth at 10 µM (CCRF-CEM): 97.8%
growth inhibition (GI) (SR): Active
growth inhibition (GI) (UACC-62): Active
inhibition of growth at 10 µM (NCI-H522): 61.7%
inhibition of growth at 10 µM (K562): 96.4%
inhibition of growth at 10 µM (NCI-H226): 98.2%
GI50 [2]: 3.8 µM
TGI [2]: 49.7 µM
CC50 [2]: > 100 µM
inhibition of growth at 10 µM (MCF7): 84.5%
GI50 [3]: 4 µM
TGI [3]: 81.9 µM
CC50 [3]: > 100 µM
inhibition of growth at 10 µM (SNB-19): 61%
inhibition of growth at 10 µM (NCI-H23): 67.6%
GI50 [4]: 2.5 µM
LC50 (concentration giving 50% net cell kill) [4]: 47.1 µM
TGI [4]: 8.9 µM
GI50 [5]: 2.1 µM
LC50 (concentration giving 50% net cell kill) [5]: 35.3 µM
TGI [5]: 5.6 µM
inhibition of growth at 10 µM (SF-295): 69.2%
inhibition of growth at 10 µM (EKVX): 37.5%
growth inhibition (GI) (HOP-62): Active
growth inhibition (GI) (DU-145): Active
inhibition of growth at 10 µM (SF-268): 89.4%
growth inhibition (GI) (M14): Active
growth inhibition (GI) (HCT-15): Active
inhibition of growth at 10 µM (SN12C): 93.7%
growth inhibition (GI) (NCI/ADR-RES): Active
inhibition of growth at 10 µM (786-0): 69.9%
inhibition of growth at 10 µM (A498): 53.8%
growth inhibition (GI) (UO-31): Active
growth inhibition (GI) (NCI-H460): Active
growth inhibition (GI) (HCT-116): Active
inhibition of growth at 10 µM (TK-10): 98.8%
inhibition of growth at 10 µM (OVCAR-8): 96.5%
inhibition of growth at 10 µM (SK-MEL-2): 27.4%
growth inhibition (GI) (MOLT-4): Active
